This is a sample that favours compounds with a hit; in the whole collection about 1.2% have one here.
Redox H2O2 prof – compounds producing H2O2 with reducing agent – biochemical, NIH compound library profiling, artefact control for MLSCN library redox annotation, primary screen; DTT-dependent redox cycling H2O2, phenol red/HRP absorbance; 100% = 100 µM peroxide control, 0% = buffer; activation, % at 10 µM; 200,000 tested, 0.03% active; AID 878, 2007;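 active = activation of at least 50% relative to the plate's high and low controls in the primary single-dose screen; inactive = activation below 50%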;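 also: compound incubated with DTT at 0.8 mM final as the reducing agent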
S1P3 antag – S1P3 receptor antagonists, primary screen, cell-based. Sphingosine 1-phosphate receptor 3 (Homo sapiens), Q99500. CHO S1P3 NFAT-BLA reporter, FRET fluorescence, antagonist mode. inhibition, % at 4.98 µM. 170,000 tested, 0.27% active. AID 485, 2006;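 active = inhibition above the plate cutoff, the mean inhibition of test wells on that plate plus 3 SD, cut at about 28% in these data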;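 also: cells challenged with S1P at its EC80 of 0.8 µM; blue over green emission ratio from cleaved BLA substrate after 4 h stimulation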
FXIa inh – human FXIa protease inhibitors, primary screen, biochemical, 1536-well. Coagulation factor XI (Homo sapiens), P03951. purified FXIa, Boc-Glu-Ala-Arg-AMC fluorogenic substrate. inhibition, % at 5 µM. 220,000 tested, 0.14% active. AID 798, 2007;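 active = inhibition of at least 40%; inactive = inhibition below 40%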;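 also: fluorescence of freed AMC excited at 355 nm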
Target sequence (P03951 19-387 limits assumed): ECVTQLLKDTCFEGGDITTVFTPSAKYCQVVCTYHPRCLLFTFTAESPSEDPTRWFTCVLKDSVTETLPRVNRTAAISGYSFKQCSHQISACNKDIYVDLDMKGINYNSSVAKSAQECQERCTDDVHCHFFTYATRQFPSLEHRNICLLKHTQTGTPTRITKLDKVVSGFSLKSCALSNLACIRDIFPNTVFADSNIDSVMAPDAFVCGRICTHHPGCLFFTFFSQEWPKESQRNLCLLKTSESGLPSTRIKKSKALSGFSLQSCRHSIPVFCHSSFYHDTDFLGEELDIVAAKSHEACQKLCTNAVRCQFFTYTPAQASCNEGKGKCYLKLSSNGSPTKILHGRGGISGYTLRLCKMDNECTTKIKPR
Target sequence (P03951 388-625 limits assumed): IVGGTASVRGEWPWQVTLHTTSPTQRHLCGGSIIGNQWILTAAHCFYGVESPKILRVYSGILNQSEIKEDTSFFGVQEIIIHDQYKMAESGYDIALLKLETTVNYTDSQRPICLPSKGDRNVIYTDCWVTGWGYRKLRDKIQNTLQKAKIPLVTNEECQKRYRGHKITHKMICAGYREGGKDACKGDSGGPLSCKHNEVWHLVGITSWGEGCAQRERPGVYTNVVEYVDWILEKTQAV
thrombin 1536 – human alpha-thrombin inhibitors, primary screen, counter-screen for coagulation protease inhibitor project, biochemical, 1536-well, fluorogenic AMC substrate | Prothrombin (Homo sapiens), P00734 | 220,000 tested, 0.26% active | Boc-VPR-AMC fluorogenic substrate cleavage | inhibition, % at 5 µM | AID 1046, 2008;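 active = inhibition at or above 40%; inactive = inhibition below 40%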
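Material: human alpha-thrombin protein. Incubation: reaction at ambient temperature. Technique: fluorescence of released AMC, ex 355 nm, em 460 nm. Control set: no-compound enzyme wells and no-enzyme blanks. Also added: Boc-VPR-AMC substrate, 15 µM final. Buffer or medium: pH 7.5 Tris (50 mM) with NaCl 150 mM, Tween 20 0.05%.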
KLK5 inh – human KLK5 protease inhibitors, primary screen, biochemical, 1536-well; Kallikrein-5 (Homo sapiens), Q9Y337; recombinant hK5, fluorogenic AMC substrate cleavage; inhibition, % at 5 µM; 210,000 tested, 0.59% active;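 active = inhibition of 40% or more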
FXIIa inh – human FXIIa protease inhibitors, primary screen, biochemical, 1536-well | Coagulation factor XII (Homo sapiens), P00748 | purified FXIIa, Boc-QGR-AMC fluorogenic substrate, 2 h | inhibition, % at 5 µM | 220,000 tested, 0.3% active; in the data active = inhibition above about 40%
Hits are given with their value; . = inactive; / = no result given.

SMILES	Redox H2O2 prof	S1P3 antag	FXIa inh	thrombin 1536	KLK5 inh	FXIIa inh
O=C(O)C1=C[C@H](C2CC2)C[C@H](OCCCCO)O1	.	.	.	.	.	.
CCC(=O)n1nc(-c2ccccc2)nc1NCc1ccccc1	.	.	.	/	.	.
COc1ccc(S(=O)(=O)N(CCCN2CCCC2=O)Cc2cc3cc(C)c(C)cc3[nH]c2=O)cc1	.	.	.	.	86	.
Cc1cc(NC(=O)c2cc(-c3ccccn3)nc3ccccc23)no1	.	.	.	.	.	.
O=C(NCCCN1CCC(Cc2ccccc2)CC1)C1CC(=O)N(C2CCCC2)C1 (stereo not drawn)	.	103.5	.	.	.	.
Cc1cccc(OCCn2c(-c3ccco3)nc3ccccc32)c1	.	/	.	.	48.3	.
Nc1nc(SCC(=O)Nc2ccc(Cl)cc2)[nH]c(=O)c1-c1ccccc1	.	.	.	.	.	.
N#C/C(=C\c1ccncc1)c1nc2ccccc2[nH]1	.	.	.	.	.	.
Cc1cccc(OCC(O)CN2CC3(C)CC2CC(C)(C)C3)c1 (stereo not drawn)	.	.	64.0	.	.	.
Cc1[nH]c2ccccc2c1C(=O)COC(=O)Cn1c(C)nc2ccccc21	.	.	.	.	52	.
COc1cc(C(=O)Nc2ccc(C#N)cc2)c([N+](=O)[O-])cc1OC	.	.	.	.	/	.
CC(C)(C)c1ccc(C(=O)Nc2ccc(NC(=O)c3ccco3)cc2)cc1	.	/	.	.	98.8	.
N#Cc1c(-c2cccs2)nc(SCC(=O)c2cccs2)[nH]c1=O	.	/	.	.	70.9	.
Cc1ccc(C(=O)Nc2ccc3c(c2)CCC3)o1	.	.	.	.	84	.
Nc1ncnc2nc(SCc3ccccc3)[nH]c12	.	/	.	.	.	.
COc1ccc(NC(=O)Nc2ccc(CC(=O)O)cc2)cc1	.	.	.	.	.	.
O=C(CNCc1ccccn1)Nc1cc(C(F)(F)F)ccc1N1CCOCC1	/	.	.	.	.	41.3
Cc1ccc(C)c(C(=O)Cn2ncc(Cl)c(Cl)c2=O)c1	.	/	.	.	.	.
Cc1ccc(S(=O)(=O)N(CCCN2CCCC2=O)Cc2cc3c(C)ccc(C)c3[nH]c2=O)cc1	.	/	.	.	.	.
Cc1ccc(Cl)cc1NS(=O)(=O)c1c(C)[nH]c(=O)[nH]c1=O	.	.	.	104	.	.
CCOC(=O)C(=O)N(Nc1ccccc1C)c1ccccc1C	.	.	.	.	.	.
COc1cc2c(cc1OC)C(c1cccs1)CC(=O)N2 (stereo not drawn)	.	/	.	.	.	.
CCn1ncc(Br)c1C(=O)Nc1ccccc1OC	.	.	.	.	.	.
Cc1ccc(C)c(C(=O)NC2CC(C)(C)NC(C)(C)C2)c1	.	.	.	.	.	.
O=C(c1ccc(COc2ccccc2Br)o1)N1CCN(c2ccccn2)CC1	.	/	.	.	50	.
SMILES	Redox H2O2 prof	S1P3 antag	FXIa inh	thrombin 1536	KLK5 inh	FXIIa inh
Cc1c(N=C/C=C2\N(C)c3ccccc3C2(C)C)c(=O)n(-c2ccccc2)n1C	.	.	.	.	.	.
COc1ccc(/C=C/C(=O)NCC(=O)N/N=C(\C)Cc2ccccc2)cc1	/	.	.	.	.	.
Nc1ncnc2nc(SCCN3CCCCC3)[nH]c12	.	.	.	76	.	.
CCOC(=O)N1CCC(Nc2ncnc3c2cnn3-c2ccc(C)cc2C)CC1	.	.	.	.	44	.
CC1CCc2[nH]nc(C(=O)O)c2C1 (stereo not drawn)	.	.	.	78	.	.
CCOC(=O)C1CCCN(C(=O)c2cc3nc(-c4cccc(OC)c4)cc(C(F)(F)F)n3n2)C1 (stereo not drawn)	.	.	.	.	54	.
O=P(c1ccccc1)(c1ccccc1)c1nc(-c2ccc(Cl)cc2)oc1N1CCOCC1	.	.	.	.	.	/
Cc1cc(C)n(/N=C/c2ccccc2)c(=O)c1C#N	.	.	.	.	.	57.5

Bioassay records from PubChem BioAssay.
